Measurements taken from ChEMBL document CHEMBL1255432, “Fast standardized therapeutic-efficacy assay for drug discovery against tuberculosis” (2010).

Experiments:
[1] = system: Mycobacterium tuberculosis; assay: Antimycobacterial activity against Mycobacterium tuberculosis H37Rv infected in B6 mouse assessed as assessed as lowest concentration to reduce bacterial burden in lungs to level of reduction achieved with higher doses orally treated in water-20% encapsine upto 8 days; assay type: functional, Lung
In short: (§1)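 B6 female mice given intratracheal H37Rv, 105 CFU/mouse in PBS, then oral once-daily treatment on days 1–8 across several doses. On day 9, lung homogenates were plated and CFU counted after 14 days. EDmax taken empirically as the lowest dose giving a lung CFU reduction statistically indistinguishable from higher doses; 5 mice/group.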

[2] = system: Mycobacterium tuberculosis; assay: Antimycobacterial activity against Mycobacterium tuberculosis H37Rv infected in B6 mouse assessed as 2 log reduction in bacterial burden in lungs orally treated in water-20% encapsine upto 8 days; assay type: functional; settings: Lung, po, 192 h
In short: (§2)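 Female B6 mice, 8–10 weeks old, infected intratracheally under 3% isoflurane with 10^5 CFU H37Rv in 50 μl PBS. Oral dosing once daily from day 1 to day 8 at a range of doses; lungs harvested day 9, homogenized and plated; colonies counted after 14 days. ED99 (2-log CFU/lung reduction versus untreated controls) fitted from individual log10 CFU/lung to a logistic equation; 5 mice/group; 95% CI.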

[3] = system: Mycobacterium tuberculosis; assay: Antimycobacterial activity against Mycobacterium tuberculosis H37Rv infected in B6 mouse assessed as 2 log reduction in bacterial burden in lungs orally treated in water upto 8 days; assay type: functional; settings: Lung, po, 192 h; in short: as §2
[4] = system: Mycobacterium tuberculosis; assay: Antimycobacterial activity against Mycobacterium tuberculosis H37Rv infected in B6 mouse assessed as lowest concentration to reduce bacterial burden in lungs to level of reduction achieved with higher doses orally treated in water upto 8 days; assay type: functional, Lung; in short: as §1
[5] = system: Mycobacterium tuberculosis; assay: Antimycobacterial activity against Mycobacterium tuberculosis H37Rv infected in B6 mouse assessed as 2 log reduction in bacterial burden in lungs orally treated in water-1% methylcellulose upto 8 days; assay type: functional; settings: Lung, po, 192 h; in short: as §2
[6] = system: Mycobacterium tuberculosis; assay: Antimycobacterial activity against Mycobacterium tuberculosis H37Rv infected in B6 mouse assessed as assessed as lowest concentration to reduce bacterial burden in lungs to level of reduction achieved with higher doses orally treated in water-1% methylcellulose upto 8 days; assay type: functional, Lung; in short: as §1
[7] = system: Mycobacterium tuberculosis; assay: Antimycobacterial activity against Mycobacterium tuberculosis H37Rv infected in B6 mouse assessed as 2 log reduction in bacterial burden in lungs orally treated in water-20% captisol upto 8 days; assay type: functional; settings: Lung, po, 192 h; in short: as §2
[8] = system: Mycobacterium tuberculosis; assay: Antimycobacterial activity against Mycobacterium tuberculosis H37Rv infected in B6 mouse assessed as assessed as lowest concentration to reduce bacterial burden in lungs to level of reduction achieved with higher doses orally treated in water-20% captisol upto 8 days; assay type: functional, Lung; in short: as §1

For `CO[C@H]1/C=C/O[C@@]2(C)Oc3c(C)c(O)c4c(O)c(c(/C=N/N5CCN(C)CC5)c(O)c4c3C2=O)NC(=O)/C(C)=C\C=C\[C@H](C)[C@H](O)[C@@H](C)[C@@H](O)[C@@H](C)[C@H](OC(C)=O)[C@@H]1C` [RIFAMPIN], the Emax [1] was 30 mg/kg and the ED99 [2] was 9.8 mg/kg.

In the case of `NNC(=O)c1ccncc1` [ISONIAZID], the ED99 [3] was 0.95 mg/kg and the Emax [4] was 25 mg/kg.

In the case of `CC(=O)NC[C@H]1CN(c2ccc(N3CCOCC3)c(F)c2)C(=O)O1` [LINEZOLID], the ED99 [5] was 28 mg/kg and the Emax [6] was “>=300 mg kg-1”.

For `CC[C@@H](CO)NCCN[C@@H](CC)CO` [ETHAMBUTOL], the ED99 [5] was 21.6 mg/kg and the Emax [6] was 300 mg/kg.

`COc1c(N2C[C@@H]3CCCN[C@@H]3C2)c(F)cc2c(=O)c(C(=O)O)cn(C3CC3)c12` [MOXIFLOXACIN] gave an ED99 [7] of 27.7 mg/kg and an Emax [8] of 100 mg/kg.

`NC(=O)c1cnccn1` [PYRAZINAMIDE] was tested, and the ED99 [5] was 362 mg/kg and the Emax [6] was “>=1000 mg kg-1”.
